Assay [1] deals with MT4. Briefly: (§1) Cytotoxic concentration required to reduce the viability of mock-infected MT-4 cells by 50%. Type of assay: functional. Particulars: Homo sapiens; call rule not given here. The method, boiled down:
(§2)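 MT-4 cells were infected with HIV-1 or mock-infected, then incubated with a range of test-compound concentrations. IC50 is the concentration giving 50% protection against HIV-1-induced cytopathic effect. CC50 is the concentration reducing viability of mock-infected cells by 50%. SI is CC50/IC50. Most determinations were run in duplicate and averaged.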

Assay [2] relates to MT4. Kind of assay: Effective concentration required to achieve 50% protection of MT-4 cells against the cytopathic effect of HIV-1; I = Inactive. Format: functional, cell-based, Homo sapiens. The method, boiled down:
as §2
(Damage to the host cells serves as the signal in cytopathic effect assays.)

Assay [3] relates to MT4. Briefly: Selectivity index measured as the ratio of CC50/IC50 values. Type of assay: functional. The method, boiled down: as §2
Assay [4] has as its system Human immunodeficiency virus 1. Kind of assay: Effective concentration required to achieve 50% protection of MT-4 cells against the cytopathic effect of HIV-1. Format: functional, organism-based. Particulars: Human immunodeficiency virus 1, MT4. The procedure, abridged:
as §2

In assay [5] the test system is MT4. The description is as §1. Format: functional, cell-based. Particulars: Homo sapiens. The method, boiled down: as §2

Structures are written as SMILES. Bounds are passed on as bounds.

Among the data in ChEMBL document CHEMBL1125252, “Synthesis and anti-HIV-1 activity of 4,5,6,7-tetrahydro-5-methylimidazo[4,5,1-jk][1,4]benzodiazepin- 2(1H)-one (TIBO) derivatives” (J Med Chem, 1991) are CC50, IC50 and Selectivity index values, retold here.

Consider `C[C@H]1Cn2c(O)nc3cccc(c32)CN1`, for which it took 901 µM to reach half-maximal cytotoxicity in the assay on MT4 [1] (CC50). In addition, in the assay on MT4 [2], the IC50 (usually the midpoint of a concentration-inhibition curve) is “Not Active”.
Regarding `C=C(C)CN1Cc2cccc3[nH]c(=O)n(c23)C[C@@H]1C`, in the assay with MT4 [1], half-maximal cytotoxicity (CC50) was put at 222 µM. Moreover, the Selectivity index in the assay on MT4 [3] came to 11. In assay [4], it took 19 µM to reach half-maximal inhibition (IC50).
In the case of `CCN1Cc2cccc3nc(O)n(c23)CC1C` (configuration not stated), the CC50 – broadly, the concentration at which the toxic effect on the cells reaches its halfway point – with MT4 [1] was found to be 592 µM. The IC50 result in the assay with MT4 [2] is “Not Active”.
The like results for `CC1Cn2c(O)nc3cccc(c32)CN1Cc1ccc[nH]1` (configuration not stated) were, in that order, 92 µM and “Not Active”.
For the molecule `CCCCN1Cc2cccc3nc(O)n(c23)CC1C` (configuration not stated), the CC50 with MT4 [1] was found to be 501 µM. The Selectivity index in the assay with MT4 [3] is 5. This molecule had an IC50 in assay [4] of 100 µM.
For `CC(C)CN1Cc2cccc3nc(O)n(c23)CC1C` (configuration not stated), the CC50 in the assay on MT4 [1] was 82 µM. For the same molecule, in the assay on MT4 [2], the IC50 entry is “Not Active”.
Regarding `C=C(CN1Cc2cccc3nc(O)n(c23)CC1C)C(C)C` (configuration not stated), the 50% cytotoxic concentration (CC50) with MT4 [1] amounted to 18 µM. In the assay on MT4 [2], the IC50 entry is listed as “Not Active”.
As to `CC(C)=C(C)CN1Cc2cccc3nc(O)n(c23)CC1C` (configuration not stated), the CC50 with MT4 [1] is greater than 876 µM. The IC50 result in the assay on MT4 [2] is given as “Not Active”.
In the assay on MT4 [1], `CC1Cn2c(O)nc3cccc(c32)CN1C/C=C\c1ccccc1` (configuration not stated) returned a CC50 of 388 µM. The Selectivity index with MT4 [3] is 3. The IC50 in assay [4] amounted to 122 µM.
Molecule `C/C=C/C=C/CN1Cc2cccc3nc(O)n(c23)CC1C` (configuration not stated) showed a CC50 with MT4 [1] of 378 µM. In addition, in the assay with MT4 [2], the IC50 entry is given as “Not Active”.
In the case of `COC(=O)CN1Cc2cccc3nc(O)n(c23)CC1C` (configuration not stated), the CC50 in the assay with MT4 [1] was 925 µM. This molecule registered an IC50 in assay [4] of 855 µM.
The like results for `C#CCN1Cc2cccc3nc(O)n(c23)CC1C` (configuration not stated) were, in that order, 990 µM and 580 µM.
As for `CC(C)=CCN1Cc2cccc3nc(O)n(c23)C[C@H]1C`, the CC50 in the assay on MT4 [1] worked out at 450 µM. The Selectivity index in the assay on MT4 [3] was found to be 20. The molecule also showed an IC50 in assay [4] of 22 µM.
Regarding `C=C(CC)CN1Cc2cccc3nc(O)n(c23)CC1C` (configuration not stated), the CC50 in the assay with MT4 [1] worked out at 66 µM. Also, in the assay with MT4 [3], the Selectivity index is 2. Besides, in assay [4], 37 µM corresponded to half-maximal inhibition (IC50).
The molecule `CC1Cn2c(O)nc3cccc(c32)CN1C/C=C/c1ccccc1` (configuration not stated) had a CC50 with MT4 [1] greater than 783 µM. For the same molecule, the IC50 entry in the assay with MT4 [2] was “Not Active”.
On to `CC(=O)CN1Cc2cccc3nc(O)n(c23)CC1C` (configuration not stated), for which half-maximal cytotoxicity in the assay on MT4 [1] (CC50) was put at 760 µM. Also, in the assay with MT4 [2], the IC50 result was “Not Active”.
In turn, `C=CC(=C)CN1Cc2cccc3nc(O)n(c23)CC1C` (configuration not stated) returned a CC50 in the assay on MT4 [1] of 290 µM. Besides, the Selectivity index in the assay on MT4 [3] amounted to 4. In assay [4], this molecule gave an IC50 of 71 µM.
In the assay on MT4 [1], `C=C(CN1Cc2cccc3nc(O)n(c23)CC1C)c1ccccc1` (configuration not stated) returned a CC50 of 3 µM. Further, the IC50 entry with MT4 [2] is given as “Not Active”.
With `C/C=C(/C)CN1Cc2cccc3nc(O)n(c23)CC1C` (configuration not stated), the CC50 with MT4 [1] came out at 106 µM. Moreover, in the assay on MT4 [3], the Selectivity index is 4. In assay [4], this molecule had an IC50 of 29 µM.
For `C=CCCN1Cc2cccc3nc(O)n(c23)CC1C` (configuration not stated), in that order: 552 µM, 11 and 50 µM.
In the case of `CC1Cn2c(O)nc3cccc(c32)CN1CC#N` (configuration not stated), in the assay with MT4 [1], half-maximal cytotoxicity (CC50) was put at 508 µM. Also, in the assay on MT4 [2], the IC50 entry is listed as “Not Active”.
`C/C=C/CN1Cc2cccc3nc(O)n(c23)CC1C` (configuration not stated) had a CC50 with MT4 [1] of 443 µM. The Selectivity index in the assay with MT4 [3] was 8. For the same molecule, half-maximal inhibition in assay [4] (IC50) was put at 58 µM.
The molecule `C=CCN1Cc2cccc3[nH]c(=O)n(c23)C[C@H]1C` yielded a CC50 in the assay on MT4 [5] of 592 µM. In the assay with MT4 [2], the IC50 result is given as “Not Active”.
In turn, `C#CC(C)=CCN1Cc2cccc3nc(O)n(c23)CC1C` (configuration not stated) registered a CC50 in the assay on MT4 [1] of 707 µM. Besides, the IC50 entry in the assay on MT4 [2] is “Not Active”.
`C[C@@H]1Cn2c(O)nc3cccc(c32)CN1` had a CC50 in the assay with MT4 [1] of 901 µM. For the same molecule, in the assay with MT4 [2], the 50% inhibitory concentration (IC50) result is recorded as “Not Active”.
As to `CC(C)=CCN1Cc2cccc3nc(O)n(c23)C[C@@H]1C`, the CC50 in the assay on MT4 [1] was found to be 427 µM. In the assay on MT4 [3], the Selectivity index was 105. In assay [4], this molecule registered an IC50 of 4 µM.
The like results for `CC1Cn2c(O)nc3cccc(c32)CN1CC1CC1` (configuration not stated) were, in that order, 588 µM, 13 and 44 µM.
The like results for `C=CCN1Cc2cccc3[nH]c(=O)n(c23)CC1C` (configuration not stated) were, in that order, 670 µM, 10 and 70 µM.
In the assay on MT4 [1], `C=C(Cc1ccccc1)CN1Cc2cccc3nc(O)n(c23)CC1C` (configuration not stated) had a CC50 of 572 µM. In the assay on MT4 [2], the IC50 result was “Not Active”.
As to `C/C=C\CN1Cc2cccc3nc(O)n(c23)CC1C` (configuration not stated), it took 560 µM to reach half-maximal cytotoxicity in the assay on MT4 [1] (CC50). Also, in the assay with MT4 [3], the Selectivity index is reported as 16. The molecule further yielded an IC50 in assay [4] of 35 µM.
Consider `C=C(CN1Cc2cccc3nc(O)n(c23)CC1C)C(=O)OCC` (configuration not stated), for which half-maximal cytotoxicity in the assay on MT4 [1] (CC50) was put at 3 µM. Further, the IC50 result in the assay with MT4 [2] is “Not Active”.
The like results for `CC(C)N1Cc2cccc3nc(O)n(c23)CC1C` (configuration not stated) were, in that order, 65 µM and “Not Active”.
`C#C/C=C/CN1Cc2cccc3nc(O)n(c23)CC1C` (configuration not stated) showed a CC50 in the assay on MT4 [1] of 370 µM. Moreover, the IC50 result in the assay on MT4 [2] is on record as “Not Active”.
The molecule `C#C/C(C)=C/CN1Cc2cccc3nc(O)n(c23)CC1C` (configuration not stated) displayed a CC50 in the assay on MT4 [1] of 18 µM. In addition, the IC50 entry with MT4 [2] is recorded as “Not Active”.
The like results for `CC1Cn2c(O)nc3cccc(c32)CN1CCO` (configuration not stated) were, in that order, 776 µM and “Not Active”.
For the molecule `CC1Cn2c(O)nc3cccc(c32)CN1CC1=CCCCC1` (configuration not stated), in the assay with MT4 [1], half-maximal cytotoxicity (CC50) was put at 212 µM. The IC50 result in the assay on MT4 [2] is “Not Active”.
For `CC1Cn2c(O)nc3cccc(c32)CN1Cc1ncc[nH]1` (configuration not stated), in that order: 685 µM and “Not Active”.
As for `CC(C)=CCC/C(C)=C\CN1Cc2cccc3nc(O)n(c23)CC1C` (configuration not stated), half-maximal cytotoxicity in the assay on MT4 [1] (CC50) was put at 44 µM. In the assay with MT4 [2], the IC50 entry is “Not Active”.
Molecule `C=C(Br)CN1Cc2cccc3nc(O)n(c23)CC1C` (configuration not stated) displayed a CC50 in the assay on MT4 [1] of 416 µM. In the assay on MT4 [3], the Selectivity index was found to be 7. This molecule also yielded an IC50 in assay [4] of 62 µM.
For `C=CCN1Cc2cccc3[nH]c(=O)n(c23)C[C@@H]1C`, in that order: 670 µM, 10 and 66 µM.
Turning to `CC(=O)N1Cc2cccc3nc(O)n(c23)CC1C` (configuration not stated), the CC50 in the assay with MT4 [1] came to 175 µM. In addition, the IC50 entry with MT4 [2] is reported as “Not Active”.
`CC1Cn2c(O)nc3cccc(c32)CN1Cc1ccco1` (configuration not stated) registered a CC50 in the assay with MT4 [1] of 529 µM. Besides, the Selectivity index in the assay with MT4 [3] amounted to 5. The molecule also showed an IC50 in assay [4] of 106 µM.
Molecule `CC(C)OCCN1Cc2cccc3nc(O)n(c23)CC1C` (configuration not stated) returned a CC50 with MT4 [1] of 504 µM. Besides, the IC50 entry in the assay on MT4 [2] is on record as “Not Active”.
In turn, `COC(=O)/C=C/CN1Cc2cccc3nc(O)n(c23)CC1C` (configuration not stated) came in with a CC50 with MT4 [1] of 252 µM. For the same molecule, the IC50 result in the assay on MT4 [2] was “Not Active”.
Molecule `C=C(C)CN1Cc2cccc3[nH]c(=O)n(c23)CC1C` (configuration not stated) returned a CC50 in the assay with MT4 [1] of 665 µM. Further, the Selectivity index with MT4 [3] came out at 15. This molecule also displayed an IC50 in assay [4] of 47 µM.
The like results for `CCCN1Cc2cccc3[nH]c(=O)n(c23)CC1C` (configuration not stated) were, in that order, 722 µM, 8 and 90 µM.
For `CC(C)=CCN1Cc2cccc3nc(O)n(c23)CC1C` (configuration not stated), in that order: 416 µM, 33 and 12.5 µM.
The like results for `C(=NC1CCCCC1)=NC1CCCCC1` [DICYCLOHEXYLCARBODIIMIDE] were, in that order, 232 µM, 1693 and 0.137 µM.
The molecule `O=c1[nH]cnc2c1ncn2[C@H]1CC[C@@H](CO)O1` [DIDANOSINE] showed a CC50 in the assay with MT4 [1] of 1050 µM. In addition, the Selectivity index with MT4 [3] came out at 191. In assay [4], this molecule had an IC50 of 5.5 µM.
The like results for `Cc1cn([C@H]2C[C@H](N=[N+]=[N-])[C@@H](CO)O2)c(=O)[nH]c1=O` [ZIDOVUDINE] were, in that order, 9.3 µM, 6200 and 0.0015 µM.
